Screening data: PubChem, several laboratories
Most compounds without a hit are left out; they make up all but 4.6% or so of the library.
NALP1 inh – NALP1 inhibition; hit rate 0.61% among 280,000; AID 2071; inhibition, % at 10 µM; S. cerevisiae NALP1/ASC/caspase-1 growth, X-gal OD620, 72 h; in the data active means inhibition mostly above about 24%, no sharp cut-off; inactive means mostly below about 32%
NALP3 yeast inh – NALP3 inhibition in yeast; Yeast reconstituted NLRP3/ASC/caspase-1, beta-gal luminescence, 24 h; inhibition, % at 10 µM; hit rate 0.39% among 330,000;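 active means inhibition of 50% or more; inactive means inhibition below 50%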;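 further: plate controls were induced DMSO wells for no effect and uninduced yeast grown without galactose for full effect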
Arr AP2 block – inhibitors of human beta-arrestin and AP2 interaction | FITC-arrestin peptide / GST-AP2 beads, flow cytometry; AP2 beta2 appendage carries R879A mutation | inhibition, % at 10 µM | hit rate 0.31% among 340,000 | AID 504490;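 active means inhibition above a set limit, near 3 SD of compounds lacking own fluorescence, cut at about 54% in these data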;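 further: plate controls were DMSO wells for no effect and 5 µM unlabelled arrestin peptide for full effect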
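Material – GST-tagged AP2 beta2-adaptin appendage (R879A) on 4 µm glutathione beads · Probe or stimulus – fluorescein-tagged arrestin peptide at 50 nM final · Timing – 12 min plus 1 h, RT · Detection – bead flow cytometry, FITC channel · Read-out basis – inhibition as reduced fluorescein signal on beads, percent · Medium – PBS plus Tween 20 (0.05%) and BSA (0.1%)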
PolyA inh – inhibitors of polyadenylation in S. cerevisiae. S. cerevisiae SKY197-pL101 polyadenylation reporter, beta-gal luminescence; efflux-impaired pdr1/pdr3 knockout yeast; score 100 = 6 SD above DMSO. activity score, % at 12 µM. hit rate 0.02% among 300,000. AID 1875;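 active means lowest replicate activity score at least 50, where 100 means six control SD above control mean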;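 further: yeast exposed to compound for 9 h at 30 °C; higher score means more reporter readthrough which indicates perturbed polyadenylation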
ALR inh – blocks human ALR sulfhydryl oxidase activity. P55789. purified ALR, DTT oxidation, H2O2 HRP-luminol luminescence. inhibition, % (no concentration beside the values). hit rate 3.8% among 290,000. AID 485317;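 active means mean replicate inhibition above about 79%, with every replicate also reaching it, limit read from the data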
DSG3 Ab inh – inhibitors of pemphigus antibody binding to human desmoglein-3 | P32926 | DSG3-coupled beads, scFv-anti-DSG3-GFP binding, flow cytometry; hits give low values | binding (percent of control), % at 10 µM | hit rate 0.48% among 310,000 | AID 588358;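 active means binding more than 3 SD below its plate's average and above zero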;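 further: hits lower antibody fragment binding to DSG3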
Target sequence (P32926 whole entry, looked up, the tested form may be a part): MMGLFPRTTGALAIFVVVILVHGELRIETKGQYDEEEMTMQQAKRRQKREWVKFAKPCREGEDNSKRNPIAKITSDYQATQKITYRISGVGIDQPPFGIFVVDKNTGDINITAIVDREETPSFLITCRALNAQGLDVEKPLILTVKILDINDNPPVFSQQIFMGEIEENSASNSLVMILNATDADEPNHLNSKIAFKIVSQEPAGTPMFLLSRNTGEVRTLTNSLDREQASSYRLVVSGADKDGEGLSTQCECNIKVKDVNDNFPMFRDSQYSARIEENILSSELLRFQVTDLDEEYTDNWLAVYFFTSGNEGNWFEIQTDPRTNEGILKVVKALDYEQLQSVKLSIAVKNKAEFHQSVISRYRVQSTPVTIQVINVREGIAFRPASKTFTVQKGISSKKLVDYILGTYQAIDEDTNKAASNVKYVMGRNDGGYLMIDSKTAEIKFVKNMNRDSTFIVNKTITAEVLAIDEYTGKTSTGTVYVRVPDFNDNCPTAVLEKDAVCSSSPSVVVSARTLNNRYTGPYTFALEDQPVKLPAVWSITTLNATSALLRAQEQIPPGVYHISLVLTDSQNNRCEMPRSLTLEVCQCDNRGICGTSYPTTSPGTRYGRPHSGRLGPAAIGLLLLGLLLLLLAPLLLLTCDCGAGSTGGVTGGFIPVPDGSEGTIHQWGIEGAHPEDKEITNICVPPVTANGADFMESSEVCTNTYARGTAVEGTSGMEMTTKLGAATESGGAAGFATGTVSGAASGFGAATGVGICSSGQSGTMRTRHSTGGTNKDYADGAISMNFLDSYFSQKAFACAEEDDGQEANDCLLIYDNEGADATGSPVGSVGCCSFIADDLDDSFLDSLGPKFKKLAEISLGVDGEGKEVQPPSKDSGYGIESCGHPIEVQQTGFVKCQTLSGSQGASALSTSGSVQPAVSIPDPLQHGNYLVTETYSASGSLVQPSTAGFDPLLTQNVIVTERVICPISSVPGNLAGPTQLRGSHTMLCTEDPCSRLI
Arr-AP2 CP1 – human beta-arrestin and AP2 interaction inhibition, cherry pick. GST-AP2 beads, FITC arrestin peptide binding, flow cytometry; GST-fused beta2-adaptin appendage, R879A mutant. shares compounds with Arr AP2 block. inhibition, % at 10 µM. hit rate 2% among 1,300. AID 504908;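 active means inhibition above a set limit, roughly 3 SD of non-fluorescent compound noise, cut at about 38% in these data; inactive means inhibition at or below that limit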;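 further: loss of bead fluorescence from 50 nM FITC arrestin peptide bound to appendage; 0% = negative control wells and 100% = excess unlabelled arrestin peptide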
GST GSH counter – disrupts GST binding to glutathione beads, arrestin-AP2 artifact; shares compounds with Arr AP2 block; GST-fluorescein binding to GSH beads, fluorescence, counter-screen; inhibition, % at 10 µM; hit rate 2% among 1,300;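 active means inhibition above 50%, about 3 SD of the inhibition seen with non-fluorescent compounds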;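 further: fluorescein maleimide labelled GST captured on 4 micron glutathione beads; higher means more loss of bead fluorescence from quenching or blocked binding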
* marks the source's active call; other numbers are inactive results; / = no result given.

SMILES | NALP1 inh | NALP3 yeast inh | Arr AP2 block | PolyA inh | ALR inh | DSG3 Ab inh | Arr-AP2 CP1 | GST GSH counter
O=C(NCc1ccco1)c1cccc2c1C(=O)c1ccc(N3CCC(N4CCCCC4)CC3)cc1S2(=O)=O | / | / | / | / | / | 113 | / | /
O=C(CCCn1c(=O)[nH]c2ccccc2c1=O)Nc1ccc(F)cc1 | 17 | 4 | 57* | 9 | -13 | 102 | -9 | -10
Cc1ccc(-c2cc(C(F)F)n3ncc(C(=O)N4CCCc5ccccc54)c3n2)cc1 | 8 | 13 | -4 | 6 | -23 | 99 | -2 | -2
CCOC(=O)c1c(NC(=O)CSc2n[nH]c(-c3ccco3)n2)sc(C)c1C | -32 | 17 | -4 | 3 | 1 | / | / | /
CC1(C)OC(=O)C(=NNc2ccccc2)C(=O)O1 | 22 | 6 | 31 | 0 | -4 | 104 | / | /
Nc1o[nH]c(=O)c1C1CCCCC1 | / | / | 12 | / | / | 91 | / | /
Cc1ccc(N/N=C(\C#N)C(=O)c2ccsc2)cc1 | -2 | 43 | 31 | -12 | 18 | 107 | / | /
COc1cc2c(cc1NC(=O)Nc1ccc(C)cc1)oc1ccccc12 | -6 | 5 | 12 | 5 | -11 | 102 | -8 | 9
COc1cc(OC)c(N(C)C(=O)c2cc3c(s2)-c2ccccc2S(=O)(=O)C3)cc1Cl | / | -12 | -3 | 19 | -3 | / | / | /
CCOC(=O)C1=C(COC(=O)CCc2ccc(F)cc2)NC(=O)NC1C (stereo unspecified) | / | 4 | 1 | / | -2 | 111 | 3 | -2
O=C(CS(=O)(=O)c1ccccc1)Nc1ccc(N2CCOCC2)cc1 | 12 | 18 | 60* | 4 | 70 | 100 | -6 | -3
Cc1nc(NCCN2CCOCC2)c2oc3ccccc3c2n1 | 16 | 5 | 55* | -6 | -23 | 102 | 15 | -6
Nc1cc(OC(=O)c2ccc(F)cc2)nn1S(=O)(=O)c1ccccc1 | 8 | 7 | -3 | 6 | 0 | 93 | / | /
CC(NC(=O)C1CCN(C(=O)Nc2ccccc2)CC1)c1ccc(Cl)cc1 (stereo unspecified) | / | 2 | -2 | / | / | 102 | / | /
Cn1c(NC(=O)CCc2ccccc2)cc(=O)n(C)c1=O | 6 | 10 | -4 | 16 | 0 | 98 | / | /
Cc1ccc(NC(=O)Nc2cnccn2)cc1C | 34 | 24 | 9 | -13 | 5 | 85 | 3 | -2
COc1ccc(-c2nc3cc(C)ccn3c2NCC2CCCO2)cc1OC (stereo unspecified) | / | -4 | 13 | -9 | 74 | / | / | /
COc1cc(C#N)c(N=C(SCC#N)N2CCOCC2)cc1OC | -5 | 13 | 59* | 9 | 98* | / | 15 | 1
O=C(N=c1ccn(-c2nc3ccccc3nc2NS(=O)(=O)c2ccccc2)cc1)c1cccs1 | 22 | -20 | 58* | 23 | -2 | 95 | -11 | 60*
Cc1occc1C(=O)NCc1cccs1 | 17 | 8 | 78* | -1 | 24 | 95 | 9 | 0
COc1ccc(C2=NOC(COc3ccc4c(C)cc(=O)oc4c3)C2)c(OC)c1 (stereo unspecified) | / | 19 | -20 | -2 | -15 | 108 | / | /
COc1ccc(Nc2ncccc2C(=O)NCc2ccccc2)cc1 | 50 | 23 | 58* | 3 | 32 | 95 | 0 | -1
O=C1C=CC(=O)c2c(O)c(N3CCN(CCOCCO)CC3)c(Br)c(O)c21 | / | / | 69* | / | / | / | 52* | 20
O=C(Nc1ccc(Cl)cc1[N+](=O)[O-])c1ccc2c(c1)OCCO2 | -3 | 3 | 63* | -10 | -14 | 93 | 11 | 19
Cn1nc(C(=O)NC2CCCC2)c2ccccc2c1=O | / | 8 | 69* | / | / | 125 | 4 | 0
SMILES | NALP1 inh | NALP3 yeast inh | Arr AP2 block | PolyA inh | ALR inh | DSG3 Ab inh | Arr-AP2 CP1 | GST GSH counter
COc1ccc(-n2c(C)cc(C(=O)CSc3nn4c(=O)c(C(C)(C)C)nnc4s3)c2C)cc1 | 18 | -4 | 7 | -6 | 7 | 92 | / | /
COc1ccc(NS(=O)(=O)c2ccc(Br)cc2)cn1 | 4 | 27 | 57* | -2 | 5 | / | -2 | -4
c1ccc(CN2CCC3CC2c2cc(N4CCCCC4)ccc23)cc1 (stereo unspecified) | / | / | / | / | / | 103 | / | /
O=C(Nc1ccc(Cl)cc1)Nc1cnccn1 | 16 | 27 | 10 | -27 | / | 105 | 16 | 5
CC(=O)/C(=N\Nc1cccc(Cl)c1)Sc1nnc(-c2ccccc2)n1-c1ccccc1 | 9 | 8 | 105* | -3 | 14 | 90 | -1 | -5
CC1N=C(SCC(=O)c2ccc(F)cc2)N2C(C)N=C(SCC(=O)c3ccc(F)cc3)N12 (stereo unspecified) | / | / | / | / | / | 94 | / | /
Cc1cc(C)cc(NC(=O)Nc2cnccn2)c1 | 14 | 3 | 8 | -4 | 7 | 116 | -7 | 0
Cc1ccccc1OCC(=O)Nc1cccc2nsnc12 | 3 | 33 | 101* | -4 | -6 | 97 | 9 | -10
CCN(C(=O)Cn1cnc2c1c(=O)n(C)c(=O)n2C)C1CCCCC1 | / | -1 | 61* | / | -1 | / | -2 | -12
O=C(O)CCc1ccc(-c2cccs2)n1CCC(=O)O | 24 | -1 | -8 | -2 | -11 | 102 | / | /
CN(C(=O)COC(=O)c1cc(-c2ccc(Cl)s2)nc2ccccc12)C1CCS(=O)(=O)C1 (stereo unspecified) | -7 | 28 | 64* | 0 | 0 | 87 | 13 | -2
COc1ccc(CC(=O)Nc2cc(S(=O)(=O)N3CCCCC3)ccc2OC(C)C)cc1OC | / | / | / | / | / | 101 | / | /
O=C1[C@H]2[C@@H](c3ccccc3)N[C@]3(CCCN(CC4CCCCC4)C3=O)[C@H]2C(=O)N1Cc1ccccc1 | / | / | / | / | / | 109 | / | /
CN(CCOc1ccccc1)C(=O)c1cc([N+](=O)[O-])cc([N+](=O)[O-])c1 | 7 | 17 | 60* | -22 | -79 | 101 | 18 | 3
CC(C)c1ccc(NC(=S)NNC(=O)c2cccnc2)cc1 | 0 | 32 | -16 | -8 | 36 | 92 | / | /
COC(c1ccccc1)c1nnc(CCC(=O)N2CCN(C3CCCC3)CC2)o1 (stereo unspecified) | 8 | 3 | 69* | 25 | 1 | 111 | 17 | -8
Cc1cc(C(=O)Nc2cccc(S(=O)(=O)N3CCCCC3)c2)c2ccccc2n1 | -20 | 2 | -6 | -2 | 10 | 86 | -9 | -2
